According to ChEMBL document CHEMBL4689842, “EUbOPEN Chemogenomics Library wave 1” (2021):

What was measured:
Assay type in all cases: toxicity, cell-based
Fibroblast = test: Incucyte cell viability with human fibroblast; settings: 10 µM, compound concentration 10 uM; note: filed as whole numbers so only -1 and 0 and 1 occur
HEK-293T = test: Incucyte cell viability with HEK293T; settings: human, 10 µM, compound concentration 10 uM; note: filed as whole numbers so only -1 and 0 and 1 occur
U2OS [1] = test: Incucyte cell viability with U2OS; settings: human, 10 µM, compound concentration 10 uM; note: filed as whole numbers so only -1 and 0 and 1 occur
U2OS [2] = test: Multiplex assay against U2OS; settings: human
Outline: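 At seeding, live cells were stained with Hoechst33342, BioTracker Green Microtubule Cytoskeleton Dye, MitoTracker Red and Annexin V Alexa Fluor 680. After compound addition they were imaged on a CQ1 microscope at 37°C and 5% CO2, and CellPathfinder machine-learning gating sorted them into Hoechst high-intensity objects or normal cells, with normal cells further split into healthy, pyknosed or fragmented nuclei and pyknosed cells into mitotic or apoptotic. Tubulin, mitochondrial-mass and membrane-permeability phenotypes are given as per cents of cells with healthy nuclei.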

[3] = 6 h, replicate number 1, timepoint 6 hours
[4] = 12 h, replicate number 1, timepoint 12 hours
[5] = 18 h, replicate number 1, timepoint 18 hours
[6] = 24 h, replicate number 1, timepoint 24 hours
[7] = 12 h, 1 µM, compound concentration 1 uM, replicate 1
[8] = 12 h, 1 µM, compound concentration 1 uM, replicate 2
[9] = 12 h, 10 µM, compound concentration 10 uM, replicate 1
[10] = 12 h, 10 µM, compound concentration 10 uM, replicate 2
[11] = 24 h, 1 µM, compound concentration 1 uM, replicate 1
[12] = 24 h, 1 µM, compound concentration 1 uM, replicate 2
[13] = 24 h, 10 µM, compound concentration 10 uM, replicate 1
[14] = 24 h, 10 µM, compound concentration 10 uM, replicate 2

Structure (SMILES): CC[C@H](Nc1ncnc2[nH]cnc12)c1nc2cccc(F)c2c(=O)n1-c1ccccc1 [IDELALISIB]
- Growth Rate (Fibroblast; [3]): 0
- Growth Rate (Fibroblast; [4]): 0
- Growth Rate (Fibroblast; [5]): 0
- Growth Rate (Fibroblast; 18 h, replicate number 2, timepoint 18 hours): 1
- Growth Rate (Fibroblast; [6]): 1
- Growth Rate (HEK-293T; [3]): 0
- Growth Rate (HEK-293T; [4]): 0
- Growth Rate (HEK-293T; [5]): 0
- Growth Rate (HEK-293T; [6]): 0
- Growth Rate (U2OS [1]; 0 h, replicate number 1, timepoint 0 hours): 0
- Growth Rate (U2OS [1]; [3]): 0
- Growth Rate (U2OS [1]; [4]): 1
- Growth Rate (U2OS [1]; 12 h, replicate number 2, timepoint 12 hours): 0
- Growth Rate (U2OS [1]; [5]): 0
- Growth Rate (U2OS [1]; [6]): 0
- Population Apoptotic (%) (U2OS [2]; [7]): 46%
- Population Fragmented Nuclei (%) (U2OS [2]; [7]): 1%
- Population Healthy Nuclei (%) (U2OS [2]; [7]): 88%
- Population Hoechst High Intensity Objects (%) (U2OS [2]; [7]): 3%
- Population Membrane Permeable-Phenotype (%) (U2OS [2]; [7]): 47%
- Population Mitochondria Different-Phenotype (%) (U2OS [2]; [7]): 10%
- Population Mitotic Cells (%) (U2OS [2]; [7]): 53%
- Population Normal (%) (U2OS [2]; [7]): 96%
- Population Pyknosed Nuclei (%) (U2OS [2]; [7]): 9%
- Population Tubulin-Different-Phenotype (%) (U2OS [2]; [7]): 34%
- Total Cell Count (U2OS [2]; [7]): 162
- Population Apoptotic (%) (U2OS [2]; [8]): 14%
- Population Fragmented Nuclei (%) (U2OS [2]; [8]): 10%
- Population Healthy Nuclei (%) (U2OS [2]; [8]): 84%
- Population Hoechst High Intensity Objects (%) (U2OS [2]; [8]): 9%
- Population Membrane Permeable-Phenotype (%) (U2OS [2]; [8]): 45%
- Population Mitochondria Different-Phenotype (%) (U2OS [2]; [8]): 8%
- Population Mitotic Cells (%) (U2OS [2]; [8]): 85%
- Population Normal (%) (U2OS [2]; [8]): 90%
- Population Pyknosed Nuclei (%) (U2OS [2]; [8]): 5%
- Population Tubulin-Different-Phenotype (%) (U2OS [2]; [8]): 27%
- Total Cell Count (U2OS [2]; [8]): 132
- Population Apoptotic (%) (U2OS [2]; [9]): 0%
- Population Fragmented Nuclei (%) (U2OS [2]; [9]): 5%
- Population Healthy Nuclei (%) (U2OS [2]; [9]): 86%
- Population Hoechst High Intensity Objects (%) (U2OS [2]; [9]): 11%
- Population Membrane Permeable-Phenotype (%) (U2OS [2]; [9]): 4%
- Population Mitochondria Different-Phenotype (%) (U2OS [2]; [9]): 18%
- Population Mitotic Cells (%) (U2OS [2]; [9]): 100%
- Population Normal (%) (U2OS [2]; [9]): 88%
- Population Pyknosed Nuclei (%) (U2OS [2]; [9]): 7%
- Population Tubulin-Different-Phenotype (%) (U2OS [2]; [9]): 90%
- Total Cell Count (U2OS [2]; [9]): 180
- Population Fragmented Nuclei (%) (U2OS [2]; [10]): 8%
- Population Healthy Nuclei (%) (U2OS [2]; [10]): 88%
- Population Hoechst High Intensity Objects (%) (U2OS [2]; [10]): 16%
- Population Mitochondria Different-Phenotype (%) (U2OS [2]; [10]): 28%
- Population Normal (%) (U2OS [2]; [10]): 83%
- Population Pyknosed Nuclei (%) (U2OS [2]; [10]): 2%
- Population Tubulin-Different-Phenotype (%) (U2OS [2]; [10]): 15%
- Total Cell Count (U2OS [2]; [10]): 130
- Population Apoptotic (%) (U2OS [2]; [11]): 45%
- Population Fragmented Nuclei (%) (U2OS [2]; [11]): 3%
- Population Healthy Nuclei (%) (U2OS [2]; [11]): 85%
- Population Hoechst High Intensity Objects (%) (U2OS [2]; [11]): 3%
- Population Membrane Permeable-Phenotype (%) (U2OS [2]; [11]): 28%
- Population Mitochondria Different-Phenotype (%) (U2OS [2]; [11]): 9%
- Population Mitotic Cells (%) (U2OS [2]; [11]): 54%
- Population Normal (%) (U2OS [2]; [11]): 96%
- Population Pyknosed Nuclei (%) (U2OS [2]; [11]): 10%
- Population Tubulin-Different-Phenotype (%) (U2OS [2]; [11]): 17%
- Total Cell Count (U2OS [2]; [11]): 210
- Population Apoptotic (%) (U2OS [2]; [12]): 42%
- Population Fragmented Nuclei (%) (U2OS [2]; [12]): 9%
- Population Healthy Nuclei (%) (U2OS [2]; [12]): 77%
- Population Hoechst High Intensity Objects (%) (U2OS [2]; [12]): 5%
- Population Membrane Permeable-Phenotype (%) (U2OS [2]; [12]): 32%
- Population Mitochondria Different-Phenotype (%) (U2OS [2]; [12]): 15%
- Population Mitotic Cells (%) (U2OS [2]; [12]): 57%
- Population Normal (%) (U2OS [2]; [12]): 94%
- Population Pyknosed Nuclei (%) (U2OS [2]; [12]): 13%
- Population Tubulin-Different-Phenotype (%) (U2OS [2]; [12]): 15%
- Total Cell Count (U2OS [2]; [12]): 148
- Population Apoptotic (%) (U2OS [2]; [13]): 33%
- Population Fragmented Nuclei (%) (U2OS [2]; [13]): 3%
- Population Healthy Nuclei (%) (U2OS [2]; [13]): 93%
- Population Hoechst High Intensity Objects (%) (U2OS [2]; [13]): 11%
- Population Membrane Permeable-Phenotype (%) (U2OS [2]; [13]): 2%
- Population Mitochondria Different-Phenotype (%) (U2OS [2]; [13]): 19%
- Population Mitotic Cells (%) (U2OS [2]; [13]): 66%
- Population Normal (%) (U2OS [2]; [13]): 88%
- Population Pyknosed Nuclei (%) (U2OS [2]; [13]): 2%
- Population Tubulin-Different-Phenotype (%) (U2OS [2]; [13]): 94%
- Total Cell Count (U2OS [2]; [13]): 244
- Population Apoptotic (%) (U2OS [2]; [14]): 40%
- Population Fragmented Nuclei (%) (U2OS [2]; [14]): 9%
- Population Healthy Nuclei (%) (U2OS [2]; [14]): 82%
- Population Hoechst High Intensity Objects (%) (U2OS [2]; [14]): 8%
- Population Membrane Permeable-Phenotype (%) (U2OS [2]; [14]): 8%
- Population Mitochondria Different-Phenotype (%) (U2OS [2]; [14]): 30%
- Population Mitotic Cells (%) (U2OS [2]; [14]): 60%
- Population Normal (%) (U2OS [2]; [14]): 91%
- Population Pyknosed Nuclei (%) (U2OS [2]; [14]): 7%
- Population Tubulin-Different-Phenotype (%) (U2OS [2]; [14]): 21%
- Total Cell Count (U2OS [2]; [14]): 146
